Source: PubChem BioAssay (Johns Hopkins Ion Channel Center)
The list is not random: actives were taken first. Their share in the collection is about 2.3%.
TRPC4 agonist: TRPC4 (mouse) channel activation; B-score at 10 µM; Q9QUQ5; 310,000 tested, 0.49% active; HEK293 TRPC4beta/mu-opioid, Fluo4 calcium fluorescence; stronger effect = higher value;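 active = B-score above 5 SD of library B-scores, and initial fluorescence ratio not above library mean plus 5 SD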;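 also: positive B-score marks a calcium rise read as TRPC4 activation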
Target sequence (Q9QUQ5 whole entry, looked up): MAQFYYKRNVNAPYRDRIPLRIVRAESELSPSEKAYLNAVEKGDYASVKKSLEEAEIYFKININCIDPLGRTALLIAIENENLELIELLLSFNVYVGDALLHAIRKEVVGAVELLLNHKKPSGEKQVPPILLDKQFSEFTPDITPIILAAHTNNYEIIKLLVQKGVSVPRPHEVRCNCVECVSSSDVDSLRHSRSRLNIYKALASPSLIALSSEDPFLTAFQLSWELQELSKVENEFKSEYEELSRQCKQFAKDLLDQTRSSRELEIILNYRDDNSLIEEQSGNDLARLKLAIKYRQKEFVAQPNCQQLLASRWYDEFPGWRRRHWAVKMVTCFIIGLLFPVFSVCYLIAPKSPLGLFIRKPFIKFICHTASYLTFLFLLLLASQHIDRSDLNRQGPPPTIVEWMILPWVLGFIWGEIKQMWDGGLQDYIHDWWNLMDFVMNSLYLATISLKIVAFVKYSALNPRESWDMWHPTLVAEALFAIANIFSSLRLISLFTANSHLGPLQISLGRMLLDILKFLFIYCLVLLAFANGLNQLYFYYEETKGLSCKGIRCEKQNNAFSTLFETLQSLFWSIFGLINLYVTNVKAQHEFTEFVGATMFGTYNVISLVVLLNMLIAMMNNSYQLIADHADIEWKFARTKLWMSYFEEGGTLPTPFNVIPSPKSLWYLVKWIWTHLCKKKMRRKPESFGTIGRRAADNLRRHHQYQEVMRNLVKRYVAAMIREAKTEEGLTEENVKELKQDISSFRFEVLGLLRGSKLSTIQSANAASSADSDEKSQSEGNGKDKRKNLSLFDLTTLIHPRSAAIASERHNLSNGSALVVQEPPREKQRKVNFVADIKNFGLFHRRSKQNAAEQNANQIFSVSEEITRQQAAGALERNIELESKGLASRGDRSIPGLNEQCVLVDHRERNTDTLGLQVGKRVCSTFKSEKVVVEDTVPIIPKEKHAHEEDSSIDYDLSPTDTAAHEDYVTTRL
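system = HEK293 cells stably co-expressing mouse TRPC4beta and mu-opioid receptor | schedule = Fluo4 dye loading 45 min at room temperature, 110 s recording | measure = B-scored integrated calcium fluorescence ratio | signal = Fluo4 calcium-sensitive dye fluorescence, kinetic, 1 Hz baseline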
TRPC4 PAM: TRPC4 (mouse) allosteric potentiation. Q9QUQ5. HEK293 TRPC4beta/mu-opioid, DAMGO EC20, Fluo-4 Ca2+ flux; stronger effect = higher value. B-score at 10 µM. 310,000 tested, 0.42% active;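 active = B-score of calcium response area above 5 SD of library B-scores, with initial fluorescence ratio within 5 SD of library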
TRPC6 act: activators of mouse TRPC6 channel; 310,000 tested, 0.13% active; B-score at 10 µM; HEK293-TRPC6 membrane potential dye fluorescence; stronger effect = higher value; AID 2550;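 active = B-score of the integrated fluorescence ratio above library mean plus 3 SD, and starting fluorescence ratio within library mean plus 5 SD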;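 also: higher score means more depolarization so channel activation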
TRPC6 inh: mouse TRPC6 channel inhibition; Q61143; HEK293-TRPC6, membrane potential dye, ACh-evoked depolarization; stronger effect = lower value; B-score at 10 µM; 310,000 tested, 1.1% active;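 active = B-score under library mean minus 3 SD, initial fluorescence not abnormally high, positive integrated signal ratio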;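 also: B-score derived from integrated fluorescence ratio over the kinetic read; more negative B-score means stronger inhibition of depolarization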
TRPC4 inh: TRPC4 (mouse) channel inhibition; HEK293 TRPC4beta/mu-opioid, DAMGO-evoked Fluo4 calcium flux; stronger effect = lower value; B-score at 10 µM; 300,000 tested, 0.39% active;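 active = B-score over 3 SD under the library average, no early fluorescence shift, positive overall ratio signal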
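Signal: kinetic Fluo4 fluorescence imaging of calcium influx. Material: stable TRPC4beta/mu-opioid receptor HEK293 cells. Probe or stimulus: DAMGO in two steps, submaximal then maximal.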
HEK293 MPD ctr: parental HEK293 nonspecific activity of TRPC6 modulators | membrane potential signal change, % at 10 µM | AID 488924 | 2,400 tested, 51% active | shares compounds with TRPC6 inh | membrane potential dye fluorescence;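 active = membrane potential signal moves up or down beyond 5 SD from buffer-only wells, on both duplicate plates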
HEK293 MPD ctr 2: second counter-screen for TRPC6 modulators: effect in parental HEK293 cells; shares compounds with TRPC6 inh; inhibition, % at 10 µM; 2,400 tested, 14% active; membrane potential dye fluorescence; after compound, maximal acetylcholine stimulation;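 active = membrane potential signal drops by more than 5 SD from the mean control signal, in both duplicate plates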
TRPC4 ctr mod: mouse TRPC4 off-target activity of TRPC6 modulators; shares compounds with TRPC6 inh; HEK293 TRPC4/mu-opioid, membrane potential fluorescence; percent change from control (negative = decrease, positive = increase), % at 10 µM; 2,400 tested, 69% active; AID 488927;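 active = membrane potential signal moved up or down beyond 5 SD of buffer control wells, in both duplicate plates, actives on both sides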
TRPC4 ctr inh 2: second check of whether TRPC6 modulators also affect mouse TRPC4 | shares compounds with TRPC6 inh | HEK293 TRPC4/mu-opioid, membrane potential dye fluorescence; stimulated with maximal-effect DAMGO | inhibition, % at 10 µM | 2,400 tested, 55% active;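 active = drop in membrane potential signal beyond 5 SD of the control wells in both duplicate plates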;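 also: TRPC4 counter screen for TRPC6 hits run under conditions tuned for TRPC6 not TRPC4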
TRPC6 block conf: confirmation of mouse TRPC6 inhibitors. shares compounds with TRPC6 inh. 3,300 tested, 43% active. HEK293-TRPC6, membrane potential dye, ACh-evoked depolarization. inhibition, % at 10 µM. AID 488960;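 active = fluorescence ratio falls more than 5 SD below the full-stimulation control mean, in both duplicate runs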;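 also: integrated fluorescence ratio of peak minus minimum over baseline after agonist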
TRPC6 act conf: mouse TRPC6 activator confirmation; AID 488961; 2,800 tested, 11% active; shares compounds with TRPC6 inh; HEK293-TRPC6 membrane potential dye fluorescence, FDSS; activation, % at 10 µM;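 active = ratio signal rise beyond 5 SD above unstimulated control wells' mean, seen in both duplicate runs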
Each line names hits and unclear results; the compound was inactive in the other large screens (follow-up assays come after a bar, where shown).

CC(=O)Nc1cccc(NC(=S)Nc2cccc(Cl)c2Cl)c1	none
c1ccc(COc2ccccc2CNC2CCCC2)cc1	TRPC6 inh -7.7 | HEK293 MPD ctr 531% | HEK293 MPD ctr 2 130% | TRPC4 ctr mod 112% | TRPC4 ctr inh 2 90% | TRPC6 block conf 108%
Oc1ccccc1N=Cc1c(O)ccc2ccccc12	TRPC6 inh -5.27 | HEK293 MPD ctr inactive | HEK293 MPD ctr 2 inactive | TRPC4 ctr mod 38.0% | TRPC4 ctr inh 2 inactive | TRPC6 block conf inactive
CN1CCCN(S(=O)(=O)c2cccc(Cl)c2Cl)CC1	none
Cc1ccn2c(Nc3ccccc3C)c(-c3ccccn3)nc2c1	TRPC6 inh -5.7 | HEK293 MPD ctr -129.5% | HEK293 MPD ctr 2 inactive | TRPC4 ctr mod -27.0% | TRPC4 ctr inh 2 81.0% | TRPC6 block conf inactive | TRPC6 act conf inactive
CN(C)CCN(C(=O)c1ccc2c(c1)CCCC2)c1nc2c(F)cccc2s1	none
Cc1ccc2c(Cl)c(C)c(N3CCCC3)nc2n1	TRPC6 inh -5.7 | HEK293 MPD ctr -244% | HEK293 MPD ctr 2 70% | TRPC4 ctr mod -40% | TRPC4 ctr inh 2 52% | TRPC6 block conf 54% | TRPC6 act conf inactive
CNc1oc(-c2ccc(C)cc2)nc1P(=O)(c1ccccc1)c1ccccc1	none
O=C(Sc1ccc(Cl)cc1)c1ccccn1	none
CC(C)Sc1nc(N)c2c3c(sc2n1)CN(C)CC3	none
COc1ccc(CCn2c(=N)c(C(=O)NCC3CCCO3)cc3c(=O)n4ccccc4nc32)cc1 (stereo unspecified)	TRPC6 inh -5.8 | HEK293 MPD ctr -82.5% | HEK293 MPD ctr 2 inactive | TRPC4 ctr mod -22.0% | TRPC4 ctr inh 2 60.0% | TRPC6 block conf 58.0% | TRPC6 act conf inactive
Cc1ccccc1Nc1c(-c2cccnc2)nc2ccccn12	TRPC6 inh -5.57 | HEK293 MPD ctr -132.5% | HEK293 MPD ctr 2 inactive | TRPC4 ctr mod -14.5% | TRPC4 ctr inh 2 65.5% | TRPC6 block conf inactive | TRPC6 act conf inactive
COc1ccc(/C=C(/NC(=O)/C=C/c2ccccc2)C(=O)N2CCOCC2)cc1	TRPC6 inh -5.84 | HEK293 MPD ctr inactive | HEK293 MPD ctr 2 inactive | TRPC4 ctr mod inactive | TRPC4 ctr inh 2 inactive | TRPC6 block conf 41.5% | TRPC6 act conf inactive
COC(=O)c1ccc2c(c1)C(C)(C)C(/C=C/c1ccccc1O)=[N+]2C	TRPC6 inh -10 | HEK293 MPD ctr 410% | HEK293 MPD ctr 2 199% | TRPC4 ctr mod -208% | TRPC4 ctr inh 2 99% | TRPC6 block conf 106% | TRPC6 act conf inactive
CC1=C(C(=O)OCC(C)C)C(c2cccc(F)c2)N2C(=O)C(C)SC2=N1 (stereo unspecified)	none
Cn1c(=O)c2c(nc(N3CCOCC3)n2CCSc2ncccn2)n(C)c1=O	TRPC6 inh -5.6 | HEK293 MPD ctr -360% | HEK293 MPD ctr 2 inactive | TRPC4 ctr mod -56% | TRPC4 ctr inh 2 inactive | TRPC6 block conf inactive | TRPC6 act conf inactive
NCc1cc2c3c(c1)CCCN3CCC2	TRPC6 inh -5.7 | HEK293 MPD ctr inactive | HEK293 MPD ctr 2 inactive | TRPC4 ctr mod inactive | TRPC4 ctr inh 2 inactive | TRPC6 block conf inactive | TRPC6 act conf inactive
CCN1CCN(C(=O)CCc2nnc3ccc(N4CCN(c5cccc(OC)c5)CC4)nn23)CC1	none
